Compound activity (PubChem)
TAAR1 agonist = human TAAR1 agonism. CHO RD-HGA16 TAAR1, Fluo-8 calcium fluorescence; vehicle wells 0%, saturating PEA agonist 100%. activation, % at 3 µM. 360,000 tested, 0.99% active;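 active means activation above the mean activation of all test compounds in the run plus 3 SD, cut at about 38% in these data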
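Test system: RD-HGA16 (CHO) cells co-expressing Gα16 and hTAAR1 | Doses: Single dose, 3 µM | Schedule: 17-24 h seeding, 75 min 37 °C dye, 30 min RT | Evaluation: % activation from peak over basal fluorescence ratio, DMSO-to-PEA scaled | Technique: Kinetic Fluo-8 calcium fluorescence | Benchmarks: Low control DMSO, high control PEA (EC100)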
OX1R antag-1 = antagonists of human orexin 1 receptor (OX1R). O43613. OX1R-expressing cells, FRET antagonist read-out. inhibition, % at 6.6 µM. 330,000 tested, 1.8% active. AID 485270; in the data active means inhibition mostly above about 38%, no sharp cut-off; inactive means mostly below about 40%;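 further: 0% = agonist challenge alone and 100% = reference antagonist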
Target sequence (O43613 whole entry, looked up): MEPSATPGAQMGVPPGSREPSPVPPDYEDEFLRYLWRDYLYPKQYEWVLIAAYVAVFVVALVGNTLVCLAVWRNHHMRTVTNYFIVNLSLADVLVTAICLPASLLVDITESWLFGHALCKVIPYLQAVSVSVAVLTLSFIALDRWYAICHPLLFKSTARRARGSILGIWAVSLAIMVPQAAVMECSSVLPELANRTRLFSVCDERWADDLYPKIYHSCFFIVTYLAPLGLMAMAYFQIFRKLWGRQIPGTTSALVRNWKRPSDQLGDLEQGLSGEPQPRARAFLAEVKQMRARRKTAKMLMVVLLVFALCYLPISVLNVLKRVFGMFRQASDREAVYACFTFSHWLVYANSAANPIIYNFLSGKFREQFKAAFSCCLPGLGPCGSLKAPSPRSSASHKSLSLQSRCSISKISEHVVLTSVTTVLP
OX1R antag-2 = blocks the human orexin 1 receptor; AID 434989; inhibition, % at 5 µM; 330,000 tested, 0.43% active; CHO/OX1R cells, Fluo-8 calcium fluorescence, orexin A; O43613;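 active means inhibition above its plate's threshold, mean inhibition of all tested compounds on the plate plus 3 SD, cut at about 37% in these data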;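 further: 0% = orexin A challenge wells and 100% = SB-334867-A antagonist wells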
GPR7 antagonist = antagonists of human GPR7 (neuropeptides B/W receptor 1) | AID 1861 | inhibition, % at 4.4 µM | P48145 | 290,000 tested, 1.1% active | GPR7-expressing cells, fluorescence antagonist assay; in the data active means inhibition above about 16%, passing the limit was not always enough;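 further: cells stimulated with the agonist NPW; 0% = agonist with vehicle and 100% = vehicle without agonist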
TAAR1 antagonist = antagonists of human TAAR1; inhibition, % at 3 µM; 360,000 tested, 1.5% active; Q96RJ0; AID 624466; CHO RD-HGA16 TAAR1, Fluo-8 calcium fluorescence, antagonist;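 active means inhibition above a per-plate cutoff, the mean inhibition of test compounds on that plate plus 3 SD, cut at about 49% in these data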;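 further: 0% = DMSO plus EC80 beta-PEA response and 100% = DMSO alone without agonist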
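Test system: CHO RD-HGA16 cells bearing hTAAR1 | Reagent: β-PEA, EC80 | Compound dosing: 3 µM, single point | Schedule: Dye loading 75 min at 37 °C, then 30 min room temperature | Signal: Calcium fluorescence with Fluo-8 | Evaluation: Percent inhibition of PEA-evoked calcium signal, max/basal emission ratio | Control set: DMSO-only wells and EC80 β-PEA-stimulated wells | Repeats: Singlicate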
CHO parental Ca = signal in parental CHO cells, OX1R antagonist counter-screen | 330,000 tested, 0.63% active | inhibition, % at 5.6 µM | parental CHO-K1, ATP-induced calcium, Fluo-8 fluorescence;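 active means inhibition above that plate's mean sample inhibition plus 3 SD, cut at about 26% in these data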;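 further: 0% = ATP-challenged DMSO wells and 100% = DMSO wells without ATP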
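Test system: untransfected parental CHO cell line; also added: ATP stimulus; dosing: 5.6 µM, single dose; signal: calcium-sensitive Fluo-8 fluorescence; measure: percent inhibition of ATP-evoked calcium rise, normalized to controls; benchmarks: low control ATP plus DMSO, high control DMSO only; replication: one well per compound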
GPR7 antag conf = confirmation of human GPR7 antagonists; shares compounds with GPR7 antagonist; GPR7-expressing cells, calcium fluorescence antagonist mode; inhibition, % at 4.4 µM; 2,400 tested, 52% active; AID 1952; in the data active means inhibition above about 24%;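 further: stimulated with the GPR7 agonist NPW; 0% = agonist plus vehicle and 100% = vehicle alone without agonist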
MCHR1 antagonist = MCHR1 (human) antagonism in GPR7 counter-screen. shares compounds with GPR7 antagonist. inhibition, % at 4.4 µM. AID 2148. 2,400 tested, 62% active. MCHR1-expressing cells, fluorescence antagonist assay; in the data active means inhibition above about 22%;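 further: 0% = vehicle with agonist and 100% = vehicle without agonist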
Numbers without * were called inactive; x = no result given; ! = not confirmed by another sample. Compounds with a hit are over-represented: about 4.5% of the library has one in this group of screens.

SMILES	TAAR1 agonist	OX1R antag-1	OX1R antag-2	GPR7 antagonist	TAAR1 antagonist	CHO parental Ca	GPR7 antag conf	MCHR1 antagonist
O=C(O)CNC(=S)NCc1ccccc1	2	8	-11	-17	-8	10	x	x
COC(=O)Cn1c2ccccc2c2nc3ccccc3nc21	7	x	x	-17	-22	x	x	x
O=C(CN1CCN(CC(=O)Nc2ccccc2Cl)CC1)Nc1ccc(F)c(F)c1	3	-1	-18	48*	4	-4	42*	61*
CC[n+]1c(/C=C2\Sc3ccccc3N2C)ccc2cccc(C)c21	29	x	x	1	40	x	x	x
Brc1cc2c(cc1/C=N/Nc1nc(N3CCCCC3)nc(N3CCCCC3)n1)OCO2	x	x	x	25*	x	x	-28	-4
O=C(CNS(=O)(=O)c1ccccc1)OCC(=O)c1ccc(OC(=O)c2ccccc2)cc1	13	6	13	24*	42	-5	26*	39*
COc1ccc(-c2ncn(CCc3ccccc3OC)c2C(C)C)cc1	15	x	x	x	-1	x	x	x
CCC(C)(C(=O)NC1CCCC1)N(Cc1ccco1)C(=O)c1ccc2c(c1)OCO2 (configuration not stated)	4	11	-30	31*	-4	-11	37*	20
Cc1[nH]nc2c1C(c1cccs1)C(C#N)=C(N)O2 (configuration not stated)	0	18	0	40*	23	-6	5	6
Cc1sc2nc[nH]c(=S)c2c1-c1ccccc1	20	6	1	27*	-5	0	-2	7
Cc1ccc(C(=O)Nc2ccc(S(=O)(=O)N3CCN(C)CC3)cc2)cc1	6	12	-24	45*	5	-14	0	5
COc1ccc(/C=C2\SC(=O)N(CC(=O)Nc3ccc(F)cc3)C2=O)cc1O	4	16	3	29*	28	0	1	6
O=C(Nc1ccc(Br)cc1)N1CCc2ccccc2C1	16	32	-25	-11	15	13	x	x
Clc1ccc(CSCCc2ccncc2)cc1	14	30	-7	23*	6	-12	9	26*
O=C(Nc1ccccc1)[C@@H]1[C@@H]2C(=O)N(c3ccc(F)cc3)C(=O)[C@@H]2[C@H]2C=CC=NN21	16	14	-13	27*	0	-9	9	0
O=C(NCCCC1CCCC1)C1CCC(=O)N(Cc2ccc(Cl)cc2)C1 (configuration not stated)	-2	13	-40	28*	-33	-29	4	-6
C=CCNCCCOc1ccc(Cl)cc1C(C)(C)C	21	11	-26	25*	-6	-1	25*	37*
COc1ccc(C)cc1NS(=O)(=O)c1ccc(NC(=O)CN(c2cc([N+](=O)[O-])ccc2C)S(C)(=O)=O)cc1	2	14	4	17	-2	28	x	x
CS(=O)(=O)N(Cc1ccc(C(=O)N2CCc3ccccc3C2)cc1)c1ccccc1	25	21	-21	11	1	-22	x	x
CCCn1cnnc1CNC(=O)[C@H]1O[C@@H](n2cnc3c(N)ncnc32)[C@H](O)[C@@H]1O	1	x	x	x	-7	x	x	x
CCOc1ccc(NC(=O)c2ccc3c(=O)n(-c4ccc(OC)cc4OC)c(=S)[nH]c3c2)cc1	31	6	-6	24*	27	16	44*	65*
Clc1ccccc1-c1nc(N/N=C/c2cccnc2)c2ccccc2n1	8	22	-37	8	30	-39	x	x
CC1CCN(CCCNC(=O)c2ccc(CSCc3cccc(Cl)c3)o2)CC1	9	10	-22	22*	12	-18	17	13
COC1=Nc2ccccc2/C=C\c2ccccc21	6	x	x	x	-28	x	x	x
CC[C@@H]1CC2=C(C(=O)OC(C)(C)O2)[C@H](c2ccc(Cl)cc2)O1	-1	x	x	x	-7	x	x	x
SMILES	TAAR1 agonist	OX1R antag-1	OX1R antag-2	GPR7 antagonist	TAAR1 antagonist	CHO parental Ca	GPR7 antag conf	MCHR1 antagonist
CCN1/C(=C/c2ccc3cc(C)ccc3[n+]2CC)Sc2cc(C)c(C)cc21	14	x	x	28*	18	x	30*	14
CCOC(=O)Cn1nnc(-c2cc(OC)c(OC)c(OC)c2)n1	6	1	-10	-7	-1	-5	x	x
COc1cccc(N2CCN(C(=O)C3CCN(C(=O)Nc4ccccc4)CC3)CC2)c1	1	x	x	x	-23	x	x	x
CCOC(=O)C1CCN(C(=O)COc2ccc(Br)cc2Br)CC1	12	16	-24	1	-5	-6	x	x
CCOc1ccc(OCCNC(=O)c2oc3ccccc3c2COC)cc1	-2	10	-6	x	-2	-14	x	x
Cc1ccccc1NC(=O)c1cc2ccccc2o1	1	-5	-16	-11	2	-8	x	x
Cc1ccc(-c2ccc(C3C(C#N)=C(N)Oc4n[nH]c(C)c43)o2)cc1 (configuration not stated)	18	18	8	26*	16	-6	49*	72*
CCCN(CCC)c1nc(Cl)nc(NCc2ccco2)n1	18	18	-44	21*	-9	-22	-13	7
COc1ccc(NC(=O)CSCC(=O)Nc2ccccc2N2CCCC2)cc1	0	19	-26	x	-1	-12	x	x
CCC(C)NCCOCCOc1ccc(Cl)c2ccccc12 (configuration not stated)	25	9	0	71*	19	-1	50*	53*
CC1(c2ccccc2)NC(=O)N(CC(=O)N2CCN(S(=O)(=O)c3ccccc3[N+](=O)[O-])CC2)C1=O (configuration not stated)	4	26	-2	-3	-9	3	x	x
COCCn1c(C)cc(C(=O)CSc2nc3ccccc3c(=O)[nH]2)c1C	18	16	14	3	45	3	x	x
O=C(c1cccc([N+](=O)[O-])c1)N1CCN(c2cccc(Cl)c2)CC1	0	12	-25	23*	11	-15	31*	24*
Cc1ccc(OCCC(=O)N(CC(=O)Nc2ccccc2C(F)(F)F)Cc2ccco2)cc1	-2	38	-16	x	-15	-21	x	x
